According to ChEMBL document CHEMBL1123760, “Synthesis and oral antifungal activity of novel azolylpropanolones and related compounds” (1987):
Values after ≈ are worked out from the molar mass of the structure shown.

Columns and labels:
Assay type in all cases: functional
Aspergillus fumigatus = test: In vitro antifungal activity against Aspergillus fumigatus; conditions: Aspergillus fumigatus; read-out: MIC
How it was run: (§1)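 Broth microdilution MIC in Sabouraud's glucose broth; final inocula 1 × 10^5 cells/mL (yeast) or 1 × 10^5 conidia/mL (mold and dermatophyte).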

Candida albicans [1] = test: In vitro antifungal activity against Candida albicans; conditions: Candida albicans; read-out: MIC; how it was run: as §1
Candida albicans [2] = test: Minimum effective concentration for inhibition of pseudomycelium formation in Candida albicans; conditions: Candida albicans; read-out: MEC
How it was run: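 C. albicans KE-2 (clinical isolate) at a final 1 × 10^6 yeast cells/mL in EMEM with 20% calf serum; compounds diluted by the same microtiter system as for MICs. After incubation, wells were Giemsa-stained (5% in phosphate buffer) and read by microscope. MEC is the lowest concentration preventing typical pseudomycelium formation.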

Mus musculus = test: Ratio of in vivo number of survivors / total infected; set-up: reference not given here
Trichophyton benhamiae = test: In vitro antifungal activity against Trichophyton asteroides; conditions: Trichophyton benhamiae; read-out: MIC; how it was run: as §1

SMILES	MIC (Aspergillus fumigatus) [µg/mL]	MIC (Candida albicans [1]) [µg/mL]	minimal effective concentration (Candida albicans [2]) [µg/mL]	No. of survivors (Mus musculus)	MIC (Trichophyton benhamiae) [µg/mL]
Cc1ccccc1C(=O)C(O)(Cn1cncn1)c1ccccc1C (stereo not given)	> 100	> 100	5	0	3.1 (≈ 9.65 µM)
OC(c1ccc(Cl)cc1Cl)C(O)(Cn1ccnc1)c1ccc(Cl)cc1Cl (stereo not given)	100 (≈ 231 µM)	50 (≈ 116 µM)	1.25	3	0.1 (≈ 0.231 µM)
O=C(c1ccc(Cl)cc1)C(O)(Cn1cncn1)C1CCCCC1 (stereo not given)	50 (≈ 150 µM)	> 100	0.08	0	0.8 (≈ 2.4 µM)
CCCC(=O)C(O)(Cn1cncn1)c1ccc(Cl)cc1 (stereo not given)	12.5 (≈ 42.6 µM)	100 (≈ 340 µM)	0.08	0	0.1 (≈ 0.34 µM)
O=C1O[C@H](c2ccc(Cl)cc2Cl)[C@@](Cn2cncn2)(c2ccc(Cl)cc2Cl)O1	> 100	> 100	0.16	0	0.1 (≈ 0.218 µM)
OC(c1ccc(Cl)cc1Cl)C(O)(Cn1cncn1)c1ccc(Cl)cc1Cl (stereo not given)	> 100	100 (≈ 231 µM)	0.08	6	0.1 (≈ 0.231 µM)
O=C(c1ccc(F)cc1)C(O)(Cn1cncn1)c1ccc(Cl)cc1Cl (stereo not given)	> 100	> 100	1.25	2	0.1 (≈ 0.263 µM)
CCCC(O)(c1ccc(F)cc1)C(O)(Cn1cncn1)c1ccc(Cl)cc1 (stereo not given)	> 100	> 100	0.31	7	0.2 (≈ 0.513 µM)
CCCCC(O)(Cn1cncn1)C(=O)c1ccc(Cl)cc1 (stereo not given)	100 (≈ 325 µM)	100 (≈ 325 µM)	0.31	2	0.2 (≈ 0.65 µM)
O=C(c1ccccc1)C(O)(Cn1cncn1)c1ccc(Cl)cc1Cl (stereo not given)	> 100	> 100	1.25	7	0.1 (≈ 0.276 µM)
O=C(c1ccc(Cl)cc1Cl)C(O)(Cn1ccnc1)c1ccc(Cl)cc1 (stereo not given)	25 (≈ 63.2 µM)	25 (≈ 63.2 µM)	2.5	0	0.1 (≈ 0.253 µM)
O=C(c1ccccc1Cl)C(O)(Cn1ccnc1)c1ccccc1Cl (stereo not given)	> 100	> 100	2.5	2	0.1 (≈ 0.277 µM)
CC(C)CC(=O)C(O)(Cn1cncn1)c1ccc(Cl)cc1Cl (stereo not given)	100 (≈ 292 µM)	100 (≈ 292 µM)	0.02	0	0.1 (≈ 0.292 µM)
CC(C)(C)C(=O)C(O)(Cn1cncn1)c1ccc(Cl)cc1Cl (stereo not given)	> 100	> 100	0.04	7	0.1 (≈ 0.292 µM)
O=C(c1ccc(Cl)cc1)C(O)(Cn1cncn1)C1CCCC1 (stereo not given)	50 (≈ 156 µM)	100 (≈ 313 µM)	0.16	1	0.1 (≈ 0.313 µM)
O=C(c1ccccc1Cl)C(O)(Cn1cncn1)c1ccc(F)cc1 (stereo not given)	> 100	100 (≈ 289 µM)	10	0	0.4 (≈ 1.16 µM)
CCCC(=O)C(O)(Cn1cncn1)c1ccc(Cl)cc1Cl (stereo not given)	50 (≈ 152 µM)	50 (≈ 152 µM)	0.04	4	0.1 (≈ 0.305 µM)
CCCCC(=O)C(O)(Cn1ccnc1)c1ccc(Cl)cc1Cl (stereo not given)	> 100	> 100	0.04	0	0.1 (≈ 0.293 µM)

SMILES	MIC (Aspergillus fumigatus) [µg/mL]	MIC (Candida albicans [1]) [µg/mL]	minimal effective concentration (Candida albicans [2]) [µg/mL]	No. of survivors (Mus musculus)	MIC (Trichophyton benhamiae) [µg/mL]
O=C(c1ccc(Cl)cc1Cl)[C@](O)(Cn1cncn1)c1ccc(Cl)cc1Cl	> 100	> 100	0.08	8	0.1 (≈ 0.232 µM)
O=S1O[C@H](c2ccc(Cl)cc2Cl)[C@](Cn2cncn2)(c2ccc(Cl)cc2)O1 (stereo not given in full)	> 100	100 (≈ 225 µM)	0.02	7	0.1 (≈ 0.225 µM)
CC(C)CC(=O)C(O)(Cn1cncn1)c1ccc(Cl)cc1 (stereo not given)	50 (≈ 162 µM)	100 (≈ 325 µM)	0.04	0	0.1 (≈ 0.325 µM)
O=C(c1ccccc1Cl)C(O)(Cn1cncn1)c1ccc(Cl)cc1 (stereo not given)	> 100	> 100	> 20	0	0.4 (≈ 1.1 µM)
O=C(c1ccc(Cl)cc1)C(O)(Cn1ccnc1)c1ccc(Cl)cc1Cl (stereo not given)	> 100	> 100	2.5	0	0.1 (≈ 0.253 µM)
O=C(C1CCCC1)C(O)(Cn1cncn1)c1ccc(Cl)cc1Cl (stereo not given)	> 100	50 (≈ 141 µM)	0.02	0	0.1 (≈ 0.282 µM)
CC(C)C(=O)C(O)(Cn1ccnc1)c1ccc(Cl)cc1Cl (stereo not given)	> 100	> 100	0.04	1	0.1 (≈ 0.306 µM)
O=C(c1ccccc1Cl)C(O)(Cn1cncn1)c1ccc(Cl)cc1Cl (stereo not given)	> 100	> 100	0.04	8	0.1 (≈ 0.252 µM)
O=C(c1ccc(Cl)cc1Cl)C(O)(Cn1cncn1)c1ccccc1Cl (stereo not given)	100 (≈ 252 µM)	100 (≈ 252 µM)	0.31	7	0.1 (≈ 0.252 µM)
OC(c1ccccc1Cl)C(O)(Cn1cncn1)c1ccccc1Cl (stereo not given)	6.3 (≈ 17.3 µM)	100 (≈ 275 µM)	0.08	2	0.1 (≈ 0.275 µM)
O=C1O[C@H](c2ccccc2Cl)[C@@](Cn2cncn2)(c2ccccc2Cl)O1	> 100	> 100	0.31	0	12.5 (≈ 32 µM)
CCCC(O)(Cn1cncn1)C(=O)c1ccc(Cl)cc1Cl (stereo not given)	50 (≈ 152 µM)	> 100	1.25	1	0.4 (≈ 1.22 µM)
O=C1O[C@H](c2ccc(Cl)cc2Cl)[C@@](Cn2cncn2)(c2ccc(Cl)cc2)O1	> 100	50 (≈ 118 µM)	0.63	8	0.1 (≈ 0.235 µM)
O=S1O[C@H](c2ccc(Cl)cc2Cl)[C@@](Cn2cncn2)(c2ccc(Cl)cc2)O1 (stereo not given in full)	> 100	100 (≈ 225 µM)	0.08	5	0.1 (≈ 0.225 µM)
Clc1ccc([C@@]2(Cn3cncn3)OC3(CCCCC3)O[C@@H]2c2ccc(Cl)cc2Cl)cc1	> 100	> 100	5	0	0.1 (≈ 0.209 µM)
Cc1ccc(C(=O)C(O)(Cn2cncn2)c2ccccc2Cl)cc1 (stereo not given)	> 100	> 100	2.5	1	0.8 (≈ 2.34 µM)
CC(=O)C(O)(Cn1cncn1)c1ccc(Cl)cc1Cl (stereo not given)	50 (≈ 167 µM)	> 100	0.04	2	0.2 (≈ 0.666 µM)
O=C(c1ccc(Cl)cc1Cl)C(O)(Cn1ccnc1)c1ccc(Cl)cc1Cl (stereo not given)	25 (≈ 58.1 µM)	50 (≈ 116 µM)	5	1	0.1 (≈ 0.232 µM)
